Assay outcomes: PubChem BioAssay, The Scripps Research Institute Molecular Screening Center
RORa inhibitor = blocks the human nuclear receptor RORA; CHO-K1 Gal4-RORA LBD luciferase reporter, luminescence; AID 561; P35398; inhibition, % at 10 µM; 65,000 compounds, 0.43% hits;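 active = inhibition above the mean of all tested compounds plus 3 SD, cut at about 52% in these data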;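 also: 0% = RORA-transfected cells with DMSO and 100% = mock-transfected cells lacking RORA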
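Test system: CHO-K1 cells with Gal4-hRORA LBD fusion and pG5-luc reporter / Compound: single concentration per compound, 10 µM final / Schedule: 20 h compound treatment, 37 °C / Signal: luminescence from basal luciferase reporter expression / Read-out: % inhibition / Control set: mock-transfected cells as 100%, +RORA DMSO cells as 0% / Replicates: tested once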
An asterisk follows results filed as active. Shown is part of a subset that was picked to be rich in hits.

SMILES	RORa inhibitor
CC(C)CCNC(=O)NC(=O)COc1ccccc1C#N	1
O=S(=O)(Cc1ccccc1)N1CCc2ccccc21	6
CCCC(C(=O)NCc1ccc(OC)cc1)N(Cc1ccco1)C(=O)c1snc(C(N)=O)c1N (configuration not stated)	-24
COc1cccc(CN(C(=O)c2cc3ccccc3oc2=O)C2CC2)c1	-52
Cc1nc2sccn2c1-c1csc(NCc2ccccc2)n1	63*
CCCCNC(=O)c1cc(-c2ccc(OC)cc2)on1	-59
N#C/C(C(=O)c1ccccc1)=C1/SC=C(N)N1c1ccccc1	-31
Nc1c(Br)cc2oc(-c3ccccc3)nc2c1Br	-52
CCOCCn1c(CN(Cc2ccccc2)Cc2ccccc2)nc2c1c(=O)n(C)c(=O)n2C	-2
Cc1cc(OCC(=O)N2CCOCC2)c(C(C)C)cc1Cl	3
CCOC(=O)COc1ccc2c(c1)C(=O)CC(C)(C)O2	-14
CCC(C)Nc1nc(OC)nc(N(C)C#N)n1 (configuration not stated)	25
COc1ccccc1CCC(=O)Nc1nc2ccccc2[nH]1	-19
COCc1nc(-c2ccc(-c3ccccc3)nc2OC)no1	-72
COc1ccc2nc(NC(=O)c3cccc(OCc4c(C)noc4C)c3)sc2c1	-86
O=C(OCC(=O)N1CCN(c2ccccc2)CC1)c1ccc2ncsc2c1	4
CCN(Cc1ccccc1)S(=O)(=O)c1ccc(C(=O)Nc2nnc(-c3ccccc3OC)o2)cc1	49
COc1cccc(C(=O)Nc2ccccc2N2CCCC2)c1	10
Cc1ccc2c(c1)nnn2C1CCN(S(=O)(=O)c2ccc(C(=O)N3C(C)CCCC3C)cc2)CC1 (configuration not stated)	63*
CCOc1ccc(OCc2cccc(C(=O)N3CCOCC3)c2)cc1	77*
COc1cccc(C(=O)c2sc(NC(C)C)nc2N)c1	57*
Cc1ccc2c(c1)N(CC(=O)NCCc1c[nH]c3ccccc13)C(=O)CO2	3
CC1=CCC(COC(=O)Nc2ccccc2)CC1 (configuration not stated)	-90
Nc1c(C(=O)Nc2ccc(Cl)cc2)oc2ccccc12	-74
